The list is not random: actives were taken first. Their share in the collection is about 1.8%.
PG9 binder = binders of HIV-1 gp120 antibody PG9, primary screen, biochemical, TR-FRET. HIV-1 gp120 / PG9 antibody interaction. TR-FRET gp120-PG9 antibody binding. inhibition, % at 6.7 µM. actives 0.43% (n = 360,000); in the data active = inhibition above about 8.5%
NR2E3 ag-1 = NR2E3 agonists in two-hybrid cells, primary screen, cell-based, luminescence, CHO-S, Gal4-NCOR/VP16-NR2E3; luciferase; Photoreceptor-specific nuclear receptor (Homo sapiens), Q9Y5X4; actives 0.35% (n = 360,000); inhibition of corepressor binding, % at 3.98 µM; AID 602229, 2012;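 active = inhibition above the mean of all tested compounds plus 3 SD, cut at about 70% in these data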;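 also: 0% = DMSO with NR2E3 transfected cells and 100% = cells lacking NR2E3 construct; higher means lower luciferase signal from less NR2E3 corepressor binding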
GalR3 antag = GalR3 antagonists in HEK293 cells, primary screen, cell-based, fluorescence readout; inhibition, % at 3 µM; AID 651719, 2012; actives 0.44% (n = 360,000); HEK293 GalR3-CNG cAMP membrane potential fluorescence; galR3 body fused to GalR1 C-terminus; Galanin receptor type 3 (Homo sapiens), O60755;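 active = inhibition above the screen-wide average plus 3 SD, cut at about 13% in these data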;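 also: forskolin and galanin both at EC90 stimulate the cells; cAMP rise reported by CNG channel membrane potential dye signal; 0% = forskolin plus galanin with DMSO and 100% = forskolin alone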
NR1D1 modulator = modulators of Rev-erb alpha DNA binding, primary screen, biochemical, FITC-DNA, fluorescence polarization, uHTS. activity, % at 10 µM. Rev-erbα–FITC-DNA binding, 90 min. Nuclear receptor subfamily 1 group D member 1 (Homo sapiens), P20393. actives 0.79% (n = 370,000);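 active = activity above about 14%, limit read from the data; passing the limit was not always enough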;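 also: 0% = DMSO wells with 35 nM protein and 100% = DMSO wells with 750 nM protein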
Target sequence (P20393 whole entry, looked up): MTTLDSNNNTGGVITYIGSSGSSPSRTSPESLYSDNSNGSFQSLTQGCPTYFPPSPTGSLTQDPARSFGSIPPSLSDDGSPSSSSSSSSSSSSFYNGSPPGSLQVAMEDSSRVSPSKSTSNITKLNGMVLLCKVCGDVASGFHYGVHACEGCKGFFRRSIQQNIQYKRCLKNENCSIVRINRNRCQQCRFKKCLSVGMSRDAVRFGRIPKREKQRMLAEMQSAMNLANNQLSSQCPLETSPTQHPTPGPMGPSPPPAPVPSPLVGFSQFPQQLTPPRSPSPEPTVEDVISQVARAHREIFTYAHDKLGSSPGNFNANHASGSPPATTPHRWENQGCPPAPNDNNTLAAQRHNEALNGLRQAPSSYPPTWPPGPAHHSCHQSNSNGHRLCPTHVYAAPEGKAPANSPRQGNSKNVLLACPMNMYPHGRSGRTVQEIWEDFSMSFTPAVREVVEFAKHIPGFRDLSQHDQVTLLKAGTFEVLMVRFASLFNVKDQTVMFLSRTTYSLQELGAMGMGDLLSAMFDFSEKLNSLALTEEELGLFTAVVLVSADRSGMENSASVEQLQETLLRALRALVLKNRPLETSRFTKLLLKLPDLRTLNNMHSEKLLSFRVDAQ
NR2E3 ag-2 = inhibitors of NR2E3-RetCOR corepressor binding, primary screen, NR2E3 agonist project, biochemical, TR-FRET, GST-NR2E3, biotin-RetCOR; Photoreceptor-specific nuclear receptor (Homo sapiens), Q9Y5X4; 1536-well; inhibition of corepressor binding, % at 4.78 µM; actives 0.12% (n = 320,000);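 active = percent inhibition above the cutoff of mean plus 3 SD of all tested compounds, set per screening campaign, cut at about 20% in these data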;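 also: 0% = DMSO wells and 100% = biotin wells as full block of FRET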
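Test system: GST-NR2E3 and biotin-RetCOR proteins | Quantity: 1.35 nM GST-tagged NR2E3 final | Medium: Tris pH 7.5 | Also added: 7 nM biotin-RetCOR | Dosing: Compound at 4.8 µM, single dose | Timing: 5 h at 4 °C | Detection: Time-resolved FRET | Read-out basis: Percent inhibition | Benchmarks: Biotin wells as high control, 0.6% DMSO wells as low control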
NR2E3 ag confirm = NR2E3 agonists, confirmation, biochemical, TR-FRET | shares compounds with NR2E3 ag-2 | cell-free NR2E3 corepressor release, 5 h | activation (reported as inhibition), % at 3.98 µM | actives 39% (n = 360) | AID 2379, 2010; in the data active = activation above about 20%
PPARg-NCOR2 ctr = agonists of PPARg-NCOR2 corepressor interaction, counter-screen for NR2E3 agonist project, biochemical, TR-FRET; actives 45% (n = 360); TR-FRET PPARg-NCOR2 coregulator interaction; shares compounds with NR2E3 ag-2; inhibition, % at 3.98 µM; in the data active = inhibition above about 20%;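 also: 0% = DMSO vehicle and 100% = wells without protein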
Numbers without * were called inactive; · = no result shown.

SMILES	PG9 binder	NR2E3 ag-1	GalR3 antag	NR1D1 modulator	NR2E3 ag-2	NR2E3 ag confirm	PPARg-NCOR2 ctr
O=C(O)c1ccc2c(c1)[C@@H]1C=CC[C@@H]1[C@H](c1ccccn1)N2	-1	-35	2	-3	48*	12	9
COc1ccc(-c2nnn3c2Cn2c4ccccc4c(=O)n2[C@@H](C(C)C)C3)cc1	·	·	·	9	·	·	·
O=c1[nH]c(CN2CCN(c3ncccn3)CC2)nc2c(Br)cc(Br)cc12	3	38	-1	9	27*	14	25*
COC(=O)C1CCCN(C(=O)C2CCN(S(=O)(=O)c3ccccc3[N+](=O)[O-])CC2)C1 (centres undefined)	·	·	·	-4	·	·	·
C=CCN(CC=C)Cc1c(O)ccc2c1oc(=O)c1ccccc12	5	-34	-5	2	34*	14	-4
CCOC(=O)N1CCN(C(=O)C[C@H]2C[C@@]3(C(=O)OC)C(=C[C@H](C(C)(C)C)O[C@@H]3C)N(Cc3cccc4ccccc34)C2=O)CC1	·	·	·	0	·	·	·
COc1ccc(S(=O)(=O)n2nc(-c3cc(OC)c(OC)c(OC)c3)cc2N)cc1OC	3	-17	-1	1	3	·	·
O=c1c2cc3cc(Cl)ccc3nc2ncn1Cc1ccc(Oc2ccccc2)cc1	·	·	·	6	·	·	·
CC1(C)CC2CC(C)(CN2S(=O)(=O)c2ccc(C(=O)Nc3cc(S(=O)(=O)N4CCOCC4)ccc3Cl)cc2)C1 (centres undefined)	-3	0	-4	1	-3	·	·
COC(=O)c1cc(C)nc2c1C(=O)C(=O)C=C2N1CCOCC1	-12	20	-14	-1	38*	43*	57*
Cc1ccc(NC(=O)CN(C)C(=O)c2cc3c(s2)CCCCC3)cc1	3	-10	-1	-4	6	·	·
Cc1cccc(-c2nc(=S)c3c(n2Cc2ccco2)CCCC3)c1	2	10	-7	2	28*	4	8
COc1cccc2cc(C(=O)C3=C(O)C(=O)N(CCN4CCOCC4)C3c3cccs3)oc12 (centres undefined)	6	5	2	10	24*	21*	18
O=C(NCCCN1CCCC1=O)c1cc2nc(-c3ccco3)cc(C(F)(F)F)n2n1	-1	-5	-6	5	22*	-10	-5
NS(=O)(=O)c1cc(C(=O)NC2CCSc3ccccc32)ccc1Cl (centres undefined)	1	-12	-8	-15	20*	7	-2
CS(=O)(=O)Nc1ccc(-c2n[nH]c(=S)n2-c2ccccc2)cc1	7	8	2	6	27*	10	9
CCN(CC)c1ccc2c(-c3ccc(S(=O)(=O)O)cc3S(=O)(=O)[O-])c3ccc(=[N+](CC)CC)cc-3oc2c1	·	5	·	·	46*	41*	48*
Cc1ccccc1CN1CCCCC(NC(=O)c2ccc3ccccc3c2)C1=O (centres undefined)	·	·	·	6	·	·	·
CCCCCn1c(NC(=O)c2ccco2)c(S(=O)(=O)c2ccc(C)cc2)c2nc3ccccc3nc21	3	-7	-4	-3	20*	9	42*
CCNC(=S)Nc1nc2c(cc1C(=O)OCC)CCCC2	-2	-15	-3	6	21*	27*	20*
C=CCn1c(COc2ccc(C)cc2)nnc1SCC(=O)c1ccc(-c2ccccc2)cc1	·	·	·	1	·	·	·
CCCC1=NN2C(=N)/C(=C\c3ccc(SCc4ccco4)o3)C(=O)N=C2S1	·	-5	·	·	20*	4	61*
CCOC(=O)N(C)[C@H]1C[C@H]2c3[nH]c4c(-c5ccc6c(c5)OCO6)cccc4c3CCN2C(=O)[C@H]1[C@H](C)O	·	·	·	-4	·	·	·
CN1CCCN(S(=O)(=O)c2ccc3c(c2)n(C)c(=O)c(=O)n3C)CC1	·	·	·	4	·	·	·
Cc1ccc(C)n1-c1ccc(C(=O)O)cc1	·	·	·	·	23*	15	-4
SMILES	PG9 binder	NR2E3 ag-1	GalR3 antag	NR1D1 modulator	NR2E3 ag-2	NR2E3 ag confirm	PPARg-NCOR2 ctr
CCCN1CC(=O)N2[C@H](C[C@@]3(n4ccc5ccccc54)c4ccccc4N(S(=O)(=O)c4ccccc4)[C@@H]23)C1=O	·	·	·	0	·	·	·
O=C(CSc1nnc(-c2ccccn2)n1-c1ccccc1)Nc1ccccc1-c1ccccc1	·	·	·	-8	·	·	·
O=C(O)CN1C(=O)/C(=C/c2ccc(N3CCCCC3)o2)SC1=S	0	-12	-6	-1	1	·	·
O=C(c1ccccc1)c1cc2cc(Cl)ccc2[nH]1	-2	-99	-9	3	-6	·	·
Cc1ccc2nc(N3C(=O)C(O)=C(C(=O)c4ccco4)C3c3ccc(O)cc3)sc2c1 (centres undefined)	2	-109	7	2	1	·	·
CN1CCN(CC(=O)N/N=C\c2c[nH]c3ccccc23)CC1	-1	·	-3	2	30*	-5	-5
N#Cc1c(-c2ccco2)c2c([nH]c1=S)CCCC2	6	-35	-6	2	39*	14	23*
CN=C1S/C(=C/c2cc(C)n(-c3cc(C)ccc3OC)c2C)C(=O)N1C	·	·	·	2	·	·	·
CC1=NN(c2ccc(C)c(C)c2)C(=O)C1C(c1cccc(O)c1)C1C(=O)N(c2ccc(C)c(C)c2)N=C1C (centres undefined)	-2	28	-2	-1	21*	-4	6
CS(=O)(=O)N1CCN(c2ccc(Cl)cc2[N+](=O)[O-])CC1	-1	6	-1	4	42*	-1	-6
O=C(CN1C(=O)COc2ccccc21)N(Cc1cccnc1)Cc1ccccc1F	·	-35	·	7	31*	-12	-8
COc1ccc(S(=O)(=O)N(C)CC(=O)N2CCC(C)CC2)cc1Cl	1	-11	0	1	22*	-9	-6
